Experimental data from different studies.
Compare with care: the assays were run in different laboratories.
Target: Serine/threonine-protein kinase 32A (STK32A, Homo sapiens, UniProt Q8WU08)

Structure (SMILES) | assay | setting | remaining binding [%]
CN(C)c1ncc(F)c(-c2cnn3ncccc23)n1 | binding | 1 µM | 100
CNC(=O)[C@@H]1CC[C@@H](n2c(-c3ccc4cnccc4c3)nc3ccc(C(=O)NCc4cccc(C(N)=O)c4)cc32)C1 | binding, competition with immobilised ligand | 1 µM | 100
CCCOc1ccc([C@@H]2[C@@H](C(=O)O)[C@H](c3ccc4c(c3)OCO4)CN2CC(=O)Nc2c(CC)cccc2CC)cc1 | cell-free assay, competition with immobilised ligand | 1 µM | 85
CN(c1nccc(-c2cnn3ncccc23)n1)C1CC1 | binding | 1 µM | 100
Nc1ncc2c(n1)-c1c([nH]c3ccc(C#CC4CC4)cc13)CCCC2 | binding, competition with immobilised ligand | 1 µM | 80
C[C@H]1CCN(c2nccc(-c3cnn4ncccc34)n2)C1 | binding | 1 µM | 64
O=C(Nc1c[nH]nc1C(=O)NC1CCNCC1)c1cc(F)cc(F)c1 | binding, competition with immobilised ligand | 1 µM | 95
COc1ccc2c(c1)O[C@H](c1ccc(OC)c(OC)c1)C[C@@H]2NC(=O)C1(c2ccc3c(c2)OC(F)(F)O3)CC1 | cell-free assay, competition with immobilised ligand | 1 µM | 100
N[C@H]1CCN(c2nccc(-c3cnn4ncccc34)n2)C1 | binding | 1 µM | 87
NS(=O)(=O)c1cc(NC(=O)Cc2ccccc2)ccc1Oc1cccc(Cl)c1 | cell-free assay, competition with immobilised ligand | 1 µM | 100
F[C@@H]1CCN(c2nccc(-c3cnn4ncccc34)n2)C1 | binding | 1 µM | 100
c1cncc(-c2cccc(Nc3nccc(NC4CCCCC4)n3)c2)c1 | binding, competition with immobilised ligand | 10 µM | 69
O=C(c1ccc(Nc2ncc(Cl)c(-c3ccc(Cl)s3)n2)cc1)N1CCC(N2CCCC2)CC1 | binding, competition with immobilised ligand | 1 µM | 70
Cc1c(NC(=O)c2cc(C(N)=O)nc3cc(F)ccc23)c(C(F)(F)F)nn1Cc1ccc(C(C)(C)C)cc1 | cell-free assay, competition with immobilised ligand | 1 µM | 100
C=CC(=O)N1CCC(C(=O)NCC(=O)N2CCN(c3nc(-c4cnc(N)nc4C(F)F)nc(N4CCOCC4)n3)CC2)CC1 | binding, competition with immobilised ligand | 1 µM | 91
O=C(c1ccc(Nc2nccc(-c3cc4ccccc4s3)n2)cc1)N1CCC(N2CCCC2)CC1 | binding, competition with immobilised ligand | 1 µM | 100
Cc1c[nH]c2nccc(Oc3c(F)cc(Nc4cc(Cl)nc(N)n4)cc3F)c12 | cell-free assay, competition with immobilised ligand | 0.1 µM | 86
CC1CCCN1c1nccc(-c2cnn3ncccc23)n1 (stereo not shown) | binding | 1 µM | 100
CN([C@@H]1CCc2c(CC(=O)O)c3cc(S(C)(=O)=O)ccc3n2C1)S(=O)(=O)c1ccc(F)cc1 | cell-free assay, competition with immobilised ligand | 1 µM | 100
O=C(NCCCN1CCOCC1)c1ccc(Nc2ncc(Cl)c(-c3ccc(Cl)s3)n2)cc1 | binding, competition with immobilised ligand | 1 µM | 93
COc1ccnn2ncc(-c3ccnc(N(C)C)n3)c12 | binding | 1 µM | 74
N#CC1(c2ccccn2)CCN(Cc2cc(C(=O)N3CCCC3)c(=O)n3ccccc23)CC1 | cell-free assay, competition with immobilised ligand | 1 µM | 98
